# Reference: ChEMBL document CHEMBL4041473, “Identification of novel microsomal prostaglandin E2 synthase-1 (mPGES-1) lead inhibitors from Fragment Virtual Screening” (Eur J Med Chem, 2017)
# pIC50: −log10 of the molar value.
# What was measured:
# [1] = target: T1, Prostaglandin E synthase (Homo sapiens) (UniProt O14684); assay: Inhibition of mPGES-1 in microsomes isolated from IL-1beta-stimulated human A549 cells at 10 uM using PGH2 as substrate preincubated for 15 mins followed by substrate addition measured after 1 min by RP-HPLC method relative to control; assay type: cell-free
# T1 sequence (whole entry): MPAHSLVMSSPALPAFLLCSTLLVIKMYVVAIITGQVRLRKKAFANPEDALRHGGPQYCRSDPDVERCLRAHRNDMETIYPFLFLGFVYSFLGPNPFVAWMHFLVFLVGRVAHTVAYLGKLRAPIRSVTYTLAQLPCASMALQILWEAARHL
# Outline: (§1)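 mPGES-1 source: microsomes of A549 cells stimulated 48 h with IL-1β (1 ng/ml), sonicated, spun 10,000×g 10 min then 174,000×g 1 h at 4 °C. Diluted in 0.1 M potassium phosphate pH 7.4 with 2.5 mM glutathione. Compound or DMSO vehicle added 15 min at 4 °C, then 20 µM PGH2 for 1 min at 4 °C. Stopped with FeCl2/citric acid plus 11β-PGE2. PGE2 measured by solid-phase extraction and RP-HPLC.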
# Prostaglandin E synthase = target: T2, Prostaglandin E synthase (Homo sapiens, UniProt O14684); assay: Inhibition of mPGES-1 in microsomes isolated from IL-1beta-stimulated human A549 cells using PGH2 as substrate preincubated for 15 mins followed by substrate addition measured after 1 min by RP-HPLC method; assay type: cell-free; outline: as §1
# T2 sequence (O14684 whole entry): T1 sequence (whole entry)
Compound,inhibition [1] [%],pIC50 (Prostaglandin E synthase)
CC(=O)O/N=C1\C=Cc2c(no[n+]2[O-])C1=O,20,
O=C1c2nc3nonc3nc2-c2cccc(O)c21,5,
O=C1c2ccccc2-c2nc3nonc3nc21,30,
O=C1c2ccc(O)cc2-c2nc3nonc3nc21,30,
O=C(Oc1ccc2c(c1)C(=O)c1nc3nonc3nc1-2)c1ccccc1,85,5.62
O=C(Oc1cccc2c1C(=O)c1nc3nonc3nc1-2)c1ccccc1,70,5.34
O=C(Oc1ccc2c(c1)-c1nc3nonc3nc1C2=O)c1ccccc1,70,5.62
O=C1c2cc(O)ccc2-c2nc3nonc3nc21,15,
